Source: ChEMBL document CHEMBL3286182, “4-aminoquinolone piperidine amides: noncovalent inhibitors of DprE1 with long residence time and potent antimycobacterial activity” (J Med Chem, 2014)
Converted amounts (≈) assume the structure as drawn.

Columns and labels:
[1] = biological target: Cytochrome P450 2D6 (Homo sapiens, UniProt P10635); assay: Inhibition of CYP2D6 (unknown origin); assay type: ADME
In short: (§1)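 CYP inhibition IC50 measured on isoforms CYP3A4, CYP2D6, CYP2C9, CYP2C19 and CYP1A2.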

[2] = Octanol-water partition coefficient, log D of the compound by shake-flask method; assay type: physicochemical
[3] = test system: Mycobacterium tuberculosis; assay: Antimycobacterial activity against Mycobacterium tuberculosis H37Rv after 5 days by standard microdilution method; assay type: functional; conditions: 120 h
[4] = biological target: Cytochrome P450 2C9 (Homo sapiens, UniProt P11712); assay: Inhibition of CYP2C9 (unknown origin); assay type: ADME; in short: as §1
[5] = Solubility of the compound in 0.1 M phosphate buffer at pH 7.4 after 24 hrs by UV and MS analysis; assay type: physicochemical
[6] = Cytotoxicity against human A549 cells after 72 hrs by resazurin based fluorescence assay; assay type: cell-based; conditions: read-out: MIC
In short: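 Cytotoxicity read as MMIC, the MIC on the A549 cell line.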

[7] = Permeability of the compound from basolateral to apical side in human Caco2 cells; assay type: ADME, cell-based; conditions: Caco-2, read-out: permeability
[8] = biological target: T1, Cytochrome P450 1A2 (Homo sapiens, UniProt P05177); assay: Inhibition of CYP1A2 (unknown origin); assay type: ADME; in short: as §1
T1 sequence (P05177 whole entry): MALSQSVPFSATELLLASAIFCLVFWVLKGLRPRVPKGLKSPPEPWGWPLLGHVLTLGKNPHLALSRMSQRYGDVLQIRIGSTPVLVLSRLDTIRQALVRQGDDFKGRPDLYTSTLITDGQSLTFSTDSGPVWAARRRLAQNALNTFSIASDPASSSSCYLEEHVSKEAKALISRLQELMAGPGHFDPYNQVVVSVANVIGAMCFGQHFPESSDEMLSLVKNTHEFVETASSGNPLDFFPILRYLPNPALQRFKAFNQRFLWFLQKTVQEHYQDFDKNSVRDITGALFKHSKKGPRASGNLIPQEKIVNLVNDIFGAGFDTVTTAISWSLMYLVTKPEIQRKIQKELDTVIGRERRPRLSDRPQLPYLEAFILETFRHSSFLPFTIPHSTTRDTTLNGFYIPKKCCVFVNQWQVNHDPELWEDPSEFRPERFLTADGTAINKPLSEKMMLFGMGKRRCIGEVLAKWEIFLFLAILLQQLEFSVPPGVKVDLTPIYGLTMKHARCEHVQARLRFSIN

[9] = Inhibition of Mycobacterium smegmatis recombinant DprE1 using farnesylphosphoryl-beta-D-ribofuranose as substrate assessed as conversion of amplex red to resorufin after 30 mins; design: species or system Mycolicibacterium smegmatis
In short: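 Msm DprE1 (thioredoxin-6His fusion of Msm Rv3790) at 75 nM, preincubated 30 min with 10 μM FAD. Buffer: 50 mM glycylglycine pH 8.5, 200 mM potassium glutamate, 0.002% Brij-35, 2% DMSO, 25 °C. Started with 300 μM farnesylphosphoryl-β-D-ribofuranose, 0.01 mg/mL HRP and 50 μM Amplex Red.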

[10] = Fraction unbound in human plasma at 20 uM after 18 hrs by equilibrium dialysis method; assay type: ADME, cell-free
[11] = biological target: Cytochrome P450 2C19 (Homo sapiens, UniProt P33261); assay: Inhibition of CYP2C19 (unknown origin); assay type: ADME; in short: as §1
[12] = Intrinsic clearance in rat cryopreserved hepatocytes assessed per 10^6 cells at 1 uM up to 120 mins by LC-MS/MS analysis; assay type: ADME, cell-based, Hepatocyte; conditions: read-out: CLH
[13] = Permeability of the compound from apical to basolateral side in human Caco2 cells; assay type: ADME, cell-based; conditions: Caco-2, read-out: permeability
[14] = biological target: Voltage-gated inwardly rectifying potassium channel KCNH2 (Homo sapiens, UniProt Q12809); assay: Inhibition of human ERG by medium-throughput electrophysiology
[15] = biological target: Cytochrome P450 3A4 (Homo sapiens, UniProt P08684); assay: Inhibition of CYP3A4 (unknown origin); assay type: ADME; in short: as §1
[16] = Solubility of the compound in fed-state simulated intestinal fluid at pH 6.5; assay type: ADME
[17] = Intrinsic clearance in human liver microsomes at 1 uM up to 30 mins by LC-MS/MS analysis; assay type: ADME; conditions: read-out: CLH
[18] = biological target: T2, Adenosine receptor A1 (Homo sapiens, UniProt P30542); assay: Inhibition of adenosine A1 receptor (unknown origin)
T2 sequence (P30542 whole entry): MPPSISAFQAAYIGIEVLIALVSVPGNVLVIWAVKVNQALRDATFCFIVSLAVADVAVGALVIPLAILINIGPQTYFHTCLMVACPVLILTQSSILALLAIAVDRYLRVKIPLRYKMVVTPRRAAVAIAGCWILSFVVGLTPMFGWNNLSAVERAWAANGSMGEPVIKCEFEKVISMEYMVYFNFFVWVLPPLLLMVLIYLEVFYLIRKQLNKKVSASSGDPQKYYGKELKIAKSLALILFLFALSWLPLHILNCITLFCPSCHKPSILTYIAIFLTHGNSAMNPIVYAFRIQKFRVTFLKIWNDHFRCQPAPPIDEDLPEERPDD
In short: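 Secondary pharmacology panel of binding, enzyme and functional assays covering 24 molecular targets. Activity recorded as a defined Ki/IC50/EC50.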

Sequence of Voltage-gated inwardly rectifying potassium channel KCNH2 (Q12809 whole entry): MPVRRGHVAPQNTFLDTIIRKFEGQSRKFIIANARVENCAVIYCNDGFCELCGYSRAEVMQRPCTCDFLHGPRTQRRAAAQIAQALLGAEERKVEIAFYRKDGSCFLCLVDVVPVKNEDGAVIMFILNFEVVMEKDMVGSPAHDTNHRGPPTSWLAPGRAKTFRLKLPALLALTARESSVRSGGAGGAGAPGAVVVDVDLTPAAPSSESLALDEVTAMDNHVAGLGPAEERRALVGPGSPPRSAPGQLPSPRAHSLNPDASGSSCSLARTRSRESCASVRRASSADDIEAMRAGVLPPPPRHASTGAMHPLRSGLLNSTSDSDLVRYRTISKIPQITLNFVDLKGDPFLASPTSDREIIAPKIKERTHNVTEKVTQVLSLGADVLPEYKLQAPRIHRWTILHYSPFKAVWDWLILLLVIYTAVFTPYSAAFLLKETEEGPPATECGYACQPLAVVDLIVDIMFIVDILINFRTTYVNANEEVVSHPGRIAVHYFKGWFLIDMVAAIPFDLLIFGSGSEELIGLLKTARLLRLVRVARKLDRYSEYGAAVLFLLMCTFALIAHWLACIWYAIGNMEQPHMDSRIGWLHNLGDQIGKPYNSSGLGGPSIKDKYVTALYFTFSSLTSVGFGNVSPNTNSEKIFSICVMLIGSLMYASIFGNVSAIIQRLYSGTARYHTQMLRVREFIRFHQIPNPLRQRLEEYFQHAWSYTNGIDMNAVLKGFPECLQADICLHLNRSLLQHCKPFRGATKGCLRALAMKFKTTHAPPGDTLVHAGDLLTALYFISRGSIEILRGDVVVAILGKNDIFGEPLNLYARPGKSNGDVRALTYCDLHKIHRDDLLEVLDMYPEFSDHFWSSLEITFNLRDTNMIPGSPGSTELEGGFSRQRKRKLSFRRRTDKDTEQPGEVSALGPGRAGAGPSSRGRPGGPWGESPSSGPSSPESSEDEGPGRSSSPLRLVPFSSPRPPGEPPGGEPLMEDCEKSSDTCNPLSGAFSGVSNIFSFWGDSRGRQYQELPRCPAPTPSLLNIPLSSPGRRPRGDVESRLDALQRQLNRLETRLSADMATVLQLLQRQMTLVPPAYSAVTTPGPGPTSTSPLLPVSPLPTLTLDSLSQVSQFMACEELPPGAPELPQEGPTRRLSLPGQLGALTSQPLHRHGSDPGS
Sequence of Cytochrome P450 3A4 (P08684 whole entry): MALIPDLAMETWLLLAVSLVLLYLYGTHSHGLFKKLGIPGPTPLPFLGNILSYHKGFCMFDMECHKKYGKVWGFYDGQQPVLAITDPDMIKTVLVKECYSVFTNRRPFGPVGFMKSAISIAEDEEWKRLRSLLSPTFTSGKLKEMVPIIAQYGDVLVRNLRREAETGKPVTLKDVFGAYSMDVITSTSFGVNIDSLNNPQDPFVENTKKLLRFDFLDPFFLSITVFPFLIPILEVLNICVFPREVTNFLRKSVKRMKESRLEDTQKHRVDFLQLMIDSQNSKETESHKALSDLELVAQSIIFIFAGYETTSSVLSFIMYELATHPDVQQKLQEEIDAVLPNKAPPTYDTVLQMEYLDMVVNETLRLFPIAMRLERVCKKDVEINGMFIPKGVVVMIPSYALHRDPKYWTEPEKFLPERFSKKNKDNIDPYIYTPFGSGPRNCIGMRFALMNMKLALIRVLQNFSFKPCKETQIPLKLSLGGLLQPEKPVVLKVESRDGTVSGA
Sequence of Cytochrome P450 2C9 (P11712 whole entry): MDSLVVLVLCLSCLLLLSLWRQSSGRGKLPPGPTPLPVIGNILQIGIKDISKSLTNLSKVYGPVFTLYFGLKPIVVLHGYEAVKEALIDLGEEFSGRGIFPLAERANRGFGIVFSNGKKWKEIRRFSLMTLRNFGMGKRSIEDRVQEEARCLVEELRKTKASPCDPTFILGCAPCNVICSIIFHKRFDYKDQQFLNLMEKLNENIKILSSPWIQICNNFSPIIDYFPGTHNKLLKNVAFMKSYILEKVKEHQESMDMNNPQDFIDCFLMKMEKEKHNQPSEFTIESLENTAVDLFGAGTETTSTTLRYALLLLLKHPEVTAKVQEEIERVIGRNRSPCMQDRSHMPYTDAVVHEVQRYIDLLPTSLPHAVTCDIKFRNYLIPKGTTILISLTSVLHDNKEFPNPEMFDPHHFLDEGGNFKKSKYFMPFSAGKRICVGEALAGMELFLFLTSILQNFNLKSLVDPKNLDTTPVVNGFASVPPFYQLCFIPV
Sequence of Cytochrome P450 2C19 (P33261 whole entry): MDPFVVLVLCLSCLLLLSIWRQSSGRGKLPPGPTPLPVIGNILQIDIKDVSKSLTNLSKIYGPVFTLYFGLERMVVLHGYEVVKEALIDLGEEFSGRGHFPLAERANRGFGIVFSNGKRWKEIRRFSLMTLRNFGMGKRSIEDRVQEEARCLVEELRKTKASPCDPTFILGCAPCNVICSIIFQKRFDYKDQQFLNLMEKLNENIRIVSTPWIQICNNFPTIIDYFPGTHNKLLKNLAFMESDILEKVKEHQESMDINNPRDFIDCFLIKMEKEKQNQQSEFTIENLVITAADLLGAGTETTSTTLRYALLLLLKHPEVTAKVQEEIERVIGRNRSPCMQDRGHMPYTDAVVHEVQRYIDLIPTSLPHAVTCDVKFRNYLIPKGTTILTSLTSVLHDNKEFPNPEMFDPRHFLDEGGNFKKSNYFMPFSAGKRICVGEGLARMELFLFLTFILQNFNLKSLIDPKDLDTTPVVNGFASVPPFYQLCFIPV
Sequence of Cytochrome P450 2D6 (P10635 whole entry, canonical isoform): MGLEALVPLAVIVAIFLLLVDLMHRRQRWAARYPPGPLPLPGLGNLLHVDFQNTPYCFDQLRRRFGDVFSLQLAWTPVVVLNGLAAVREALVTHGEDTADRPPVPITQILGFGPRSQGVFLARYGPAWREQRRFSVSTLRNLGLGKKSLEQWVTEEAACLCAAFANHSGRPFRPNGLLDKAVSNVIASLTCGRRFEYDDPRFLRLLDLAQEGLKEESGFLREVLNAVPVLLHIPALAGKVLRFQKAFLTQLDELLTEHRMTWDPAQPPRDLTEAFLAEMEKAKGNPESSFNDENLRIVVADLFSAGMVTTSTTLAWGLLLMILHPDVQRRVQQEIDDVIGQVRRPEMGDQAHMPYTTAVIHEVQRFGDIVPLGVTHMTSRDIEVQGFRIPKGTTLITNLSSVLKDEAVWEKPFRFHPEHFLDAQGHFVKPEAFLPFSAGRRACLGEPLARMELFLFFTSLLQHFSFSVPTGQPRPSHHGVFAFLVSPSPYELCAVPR

Compound | INH [1] | logD [2] | MIC [3] | INH [4] | solubility at 24 h [5] | MCC at 72 h [6] | Papp B→A [7] | INH [8] | IC50 [9] | fraction unbound at 18 h, 20 µM [10] | INH [11] | hepatocyte CLint at 1 µM [12] | Papp A→B [13] | IC50 [14] | INH [15] | solubility [16] | microsomal CLint at 1 µM [17] | IC50 [18]
Cc1onc(C(=O)N2[C@@H]3CC[C@H]2C[C@@H](Nc2cc(=O)n(C)c4nccnc24)C3)c1C | > 30 µM | 1.8 | 6.2 µM (≈ 2.53 µg/mL) | > 30 µM | 132 µM (≈ 53.9 µg/mL) | > 50 µM | 21 ×10⁻⁶ cm/s | > 30 µM | 0.183 µM | 0.05 | > 30 µM | 20 µL/min/1e6 cells | 33 ×10⁻⁶ cm/s | > 33 µM | > 30 µM | 307 µM (≈ 125 µg/mL) | 100 µL/min/mg | –
Cn1ncc(C(=O)N2[C@@H]3CC[C@H]2C[C@@H](Nc2cc(=O)n(C)c4ncccc24)C3)c1Cl | > 30 µM | 1.8 | 0.25 µM (≈ 0.107 µg/mL) | > 30 µM | 20 µM (≈ 8.54 µg/mL) | > 50 µM | 36 ×10⁻⁶ cm/s | > 30 µM | 0.026 µM | 0.01 | > 30 µM | 3 µL/min/1e6 cells | 1 ×10⁻⁶ cm/s | > 33 µM | > 30 µM | 100 µM (≈ 42.7 µg/mL) | 37 µL/min/mg | –
Cn1ncc(C(=O)N2[C@@H]3CC[C@H]2C[C@@H](Nc2n[nH]c4ccc(F)cc24)C3)c1Cl | > 30 µM | 1.9 | 6.25 µM (≈ 2.52 µg/mL) | > 30 µM | > 1000 µM | > 50 µM | 31 ×10⁻⁶ cm/s | > 30 µM | 0.12 µM | 0.08 | > 30 µM | 9 µL/min/1e6 cells | 20 ×10⁻⁶ cm/s | > 33 µM | > 30 µM | – | 4 µL/min/mg | 8 µM
Cc1onc(C(=O)N2[C@@H]3CC[C@H]2C[C@@H](Nc2cc(=O)n(C)c4cc(F)c(F)cc24)C3)c1C | > 30 µM | 2.8 | 0.12 µM (≈ 0.0531 µg/mL) | > 30 µM | 6 µM (≈ 2.65 µg/mL) | > 50 µM | 13 ×10⁻⁶ cm/s | > 30 µM | 0.017 µM | 0.03 | > 30 µM | 56 µL/min/1e6 cells | 23 ×10⁻⁶ cm/s | 16 µM | > 30 µM | – | 107 µL/min/mg | 8 µM
